The source made the active and inactive calls. The calls are words filed in the database; no cut-off is given here.
Experiments:
[1] = tested on: Human immunodeficiency virus 1; assay: Antiviral activity against HIV1 Bal infected in human HOS cells after 72 hrs by luminescence assay; assay type: functional, organism-based; conditions: Human immunodeficiency virus 1, Bal
Method in brief: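 R5-tropic virus infection of HOS cells (hCXCR4/hCCR5/hCD4, LTR-luciferase reporter). Cells were plated in DMEM with 2% FCS overnight, pre-incubated with compound for 1 h, then given virus pre-mixed with compound. Incubation was 72 h at 37°C. Read-out was luciferase luminescence. IC50 from a four-parameter logistic fit.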

[2] = tested on: Human immunodeficiency virus 1; assay: Antiviral activity against HIV1 3B infected in human HOS cells after 72 hrs by luminescence assay in presence of 1 mg/ml alpha-acid glycoprotein; assay type: functional, organism-based; conditions: Human immunodeficiency virus 1, 3B
[3] = tested on: Human immunodeficiency virus 1; assay: Antiviral activity against HIV1 JRCSF assessed as inhibition of viral replication by cell-based assay; assay type: functional; conditions: JRCSF ISOLATE
[4] = target: C-X-C chemokine receptor type 4 (Homo sapiens) (UniProt P61073); assay: Agonist activity at human CXCR4 expressed in HEK293 cells assessed as effect intracellular calcium level after 1 hr by FLIPR assay; assay type: functional, cell-based
[5] = target: C-X-C chemokine receptor type 4 (Homo sapiens) (UniProt P61073); assay: Antagonist activity at human CXCR4 expressed in HEK293 cells assessed as inhibition of SDF1-induced increase in intracellular calcium level treated 15 mins before agonist challenge measured after 1 hr by FLIPR assay; assay type: functional, cell-based
[6] = target: C-X-C chemokine receptor type 4 (Homo sapiens) (UniProt P61073); assay: Noncompetitive antagonist activity at human CXCR4 expressed in HEK293 cells assessed as inhibition of SDF1-induced increase in intracellular calcium level treated 15 mins before agonist challenge measured after 1 hr by FLIPR assay; assay type: functional, cell-based
[7] = target: C-X-C chemokine receptor type 4 (Homo sapiens) (UniProt P61073); assay: Inhibition of CXCR4-mediated chemotaxis in SDF1-stimulated human U937 cells treated 15 mins before SDF1 challenge measured after 2 hrs by luminescence assay; assay type: cell-based; conditions: U-937
Method in brief: (§1)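 U937 cells (endogenous CXCR4) in RPMI with 2% FCS and 10 mM HEPES, 5 × 10^6 cells/ml, preincubated 15 min with compound, then placed above a 5.0 μm filter. The lower chamber held the same compound concentration plus SDF-1. Migration ran 2 h. Migrated cells were quantified by ATP luminescence. Viability was checked under identical conditions. For mode of action, SDF-1 concentration-response curves were run at increasing compound concentrations.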

[8] = target: C-X-C chemokine receptor type 4 (Homo sapiens) (UniProt P61073); assay: Inhibition of CXCR4-mediated chemotaxis in SDF1-stimulated human U937 cells treated 15 mins before SDF1 challenge measured after 2 hrs by luminescence assay relative to control; assay type: cell-based; conditions: U-937; method in brief: as §1
[9] = target: C-X-C chemokine receptor type 4 (Homo sapiens) (UniProt P61073); assay: Noncompetitive inhibition of CXCR4-mediated chemotaxis in SDF1-stimulated human U937 cells treated 15 mins before SDF1 challenge measured after 2 hrs by luminescence assay; assay type: cell-based; conditions: U-937; method in brief: as §1
[10] = target: Cytochrome P450 2C9 (Homo sapiens, UniProt P11712); assay: Inhibition of CYP2C9 up to 30 uM; assay type: ADME
[11] = Volume of distribution at steady state in dog at 1 mg/kg, iv administered as single dose after 24 hrs by liquid chromatography-mass spectroscopy; assay type: ADME, organism-based, Canis lupus familiaris; design: dose 1 mg/kg, route intravenous; conditions: in vivo, read-out: Vdss
[12] = Clearance in mouse at 1 mg/kg, iv administered as single dose after 24 hrs by liquid chromatography-mass spectroscopy; assay type: ADME, organism-based; design: dose 1 mg/kg, route intravenous; conditions: in vivo
Method in brief: (§2)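 Single intravenous dose of 1 mg/kg. Plasma was sampled at serial times over 24 h and measured by LC-MS/MS. Clearance was derived by pharmacokinetic analysis.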

[13] = Clearance in dog at 1 mg/kg, iv administered as single dose after 24 hrs by liquid chromatography-mass spectroscopy; assay type: ADME, organism-based, Canis lupus familiaris; design: dose 1 mg/kg, route intravenous; conditions: in vivo; method in brief: as §2
[14] = Clearance in monkey at 1 mg/kg, iv administered as single dose after 24 hrs by liquid chromatography-mass spectroscopy; assay type: ADME, organism-based, Macaca mulatta; design: dose 1 mg/kg, route intravenous; conditions: rhesus monkey, in vivo; method in brief: as §2
[15] = Volume of distribution at steady state in rat at 1 mg/kg, iv administered as single dose after 24 hrs by liquid chromatography-mass spectroscopy; assay type: ADME, organism-based; design: dose 1 mg/kg, route intravenous; conditions: in vivo, read-out: Vdss
[16] = Half life in mouse at 3 mg/kg, po administered as single dose by liquid chromatography-mass spectroscopy; assay type: ADME, organism-based; design: dose 3 mg/kg, route oral; conditions: in vivo
[17] = Half life in monkey at 3 mg/kg, po administered as single dose by liquid chromatography-mass spectroscopy; assay type: ADME, organism-based, Macaca mulatta; design: dose 3 mg/kg, route oral; conditions: rhesus monkey, in vivo
Method in brief: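 Single oral dose of 3 mg/kg. Plasma was sampled at serial times over 24 h and measured by LC-MS/MS. Half-life was derived by pharmacokinetic analysis.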

[18] = Oral bioavailability in monkey at 3 mg/kg administered as single dose after 24 hrs by liquid chromatography-mass spectroscopy; assay type: ADME, organism-based, Macaca mulatta; conditions: rhesus monkey, in vivo
[19] = tested on: Human immunodeficiency virus 1; assay: Antiviral activity against HIV1 isolate 05-121790 assessed as inhibition of viral replication after 7 days by scintillation counting; assay type: functional, organism-based; conditions: Human immunodeficiency virus 1, isolate 05-121790, 168 h
[20] = tested on: Human immunodeficiency virus 1; assay: Antiviral activity against HIV1 isolate 05-121792 assessed as inhibition of viral replication after 7 days by scintillation counting; assay type: functional, organism-based; conditions: Human immunodeficiency virus 1, isolate 05-121792, 168 h
[21] = tested on: Human immunodeficiency virus 1; assay: Antiviral activity against HIV1 isolate 05-121771 assessed as inhibition of viral replication after 7 days by scintillation counting; assay type: functional, organism-based; conditions: Human immunodeficiency virus 1, isolate 05-121771, 168 h
[22] = tested on: Human immunodeficiency virus 1; assay: Antiviral activity against HIV1 isolate 05-121774 assessed as inhibition of viral replication after 7 days by scintillation counting; assay type: functional, organism-based; conditions: Human immunodeficiency virus 1, isolate 05-121774, 168 h
[23] = tested on: Human immunodeficiency virus 1; assay: Antiviral activity against HIV1 isolate 05-121780 assessed as inhibition of viral replication after 7 days by scintillation counting; assay type: functional, organism-based; conditions: Human immunodeficiency virus 1, isolate 05-121780, 168 h
[24] = tested on: Human immunodeficiency virus 1; assay: Antiviral activity against HIV1 isolate 05-121781 assessed as inhibition of viral replication after 7 days by scintillation counting; assay type: functional, organism-based; conditions: Human immunodeficiency virus 1, isolate 05-121781, 168 h
[25] = tested on: Human immunodeficiency virus 1; assay: Antiviral activity against HIV1 isolate 05-121783 assessed as inhibition of viral replication after 7 days by scintillation counting; assay type: functional, organism-based; conditions: Human immunodeficiency virus 1, isolate 05-121783, 168 h
[26] = tested on: Human immunodeficiency virus 1; assay: Antiviral activity against HIV1 isolate 05-121784 assessed as inhibition of viral replication after 7 days by scintillation counting; assay type: functional, organism-based; conditions: Human immunodeficiency virus 1, isolate 05-121784, 168 h
[27] = tested on: Human immunodeficiency virus 1; assay: Antiviral activity against HIV1 isolate 05-121785 assessed as inhibition of viral replication after 7 days by scintillation counting; assay type: functional, organism-based; conditions: Human immunodeficiency virus 1, isolate 05-121785, 168 h
[28] = tested on: Human immunodeficiency virus 1; assay: Antiviral activity against HIV1 isolate 05-121788 assessed as inhibition of viral replication after 7 days by scintillation counting; assay type: functional, organism-based; conditions: Human immunodeficiency virus 1, isolate 05-121788, 168 h
[29] = tested on: Human immunodeficiency virus 1; assay: Antiviral activity against HIV1 isolate 05-121796 assessed as inhibition of viral replication after 7 days by scintillation counting; assay type: functional, organism-based; conditions: Human immunodeficiency virus 1, isolate 05-121796, 168 h
[30] = tested on: Human immunodeficiency virus 1; assay: Antiviral activity against HIV1 isolate 05-121798 assessed as inhibition of viral replication after 7 days by scintillation counting; assay type: functional, organism-based; conditions: Human immunodeficiency virus 1, isolate 05-121798, 168 h
[31] = tested on: Human immunodeficiency virus 1; assay: Antiviral activity against HIV1 isolate 05-121800 assessed as inhibition of viral replication after 7 days by scintillation counting; assay type: functional, organism-based; conditions: Human immunodeficiency virus 1, isolate 05-121800, 168 h
[32] = tested on: Human immunodeficiency virus 1; assay: Antiviral activity against HIV1 isolate 05-121801 assessed as inhibition of viral replication after 7 days by scintillation counting; assay type: functional, organism-based; conditions: Human immunodeficiency virus 1, isolate 05-121801, 168 h

Sequence of C-X-C chemokine receptor type 4 (Homo sapiens) (P61073 whole entry): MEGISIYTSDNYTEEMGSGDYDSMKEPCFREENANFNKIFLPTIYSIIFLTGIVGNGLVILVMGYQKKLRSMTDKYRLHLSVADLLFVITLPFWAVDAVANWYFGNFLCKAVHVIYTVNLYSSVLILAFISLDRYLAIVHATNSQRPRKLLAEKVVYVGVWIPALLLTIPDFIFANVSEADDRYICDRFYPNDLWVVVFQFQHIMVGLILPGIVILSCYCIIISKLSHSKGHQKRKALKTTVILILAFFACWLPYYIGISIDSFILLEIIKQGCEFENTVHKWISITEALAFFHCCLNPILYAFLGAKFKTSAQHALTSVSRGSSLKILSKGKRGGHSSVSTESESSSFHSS
Sequence of Cytochrome P450 2C9 (P11712 whole entry): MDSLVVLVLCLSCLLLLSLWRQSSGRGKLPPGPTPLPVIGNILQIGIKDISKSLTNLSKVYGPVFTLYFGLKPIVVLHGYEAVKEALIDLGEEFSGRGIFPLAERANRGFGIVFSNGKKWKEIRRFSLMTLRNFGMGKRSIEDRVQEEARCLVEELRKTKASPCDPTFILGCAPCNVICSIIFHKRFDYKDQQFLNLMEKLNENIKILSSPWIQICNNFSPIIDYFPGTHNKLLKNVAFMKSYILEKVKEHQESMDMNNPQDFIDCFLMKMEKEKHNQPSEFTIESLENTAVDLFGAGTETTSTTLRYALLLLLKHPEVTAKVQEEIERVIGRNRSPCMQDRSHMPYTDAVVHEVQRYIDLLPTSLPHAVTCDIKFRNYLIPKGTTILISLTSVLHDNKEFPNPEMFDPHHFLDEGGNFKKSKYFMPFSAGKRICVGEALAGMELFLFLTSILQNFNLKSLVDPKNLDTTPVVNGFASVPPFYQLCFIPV

Structure (SMILES): CN1CCN(c2cccc3nc(CN(C)[C@H]4CCCc5cccnc54)c(CO)n23)CC1
- IC50 [1]: > 2500 nM
- IC50 [2]: 2.87 nM
- inhibition [3]: inactive
- Activity [4]: inactive
- Activity [5]: Dose-dependent effect
- Activity [6]: Active
- inhibition [7]: Dose-dependent effect
- inhibition [8]: 109%
- inhibition [9]: Active
- inhibition (INH) [10]: Not Active
- Vd [11]: 5.3 L/kg
- clearance [12]: 15.9 mL/min/kg
- clearance [13]: 5.5 mL/min/kg
- clearance [14]: 5.8 mL/min/kg
- Vd [15]: 2.1 L/kg
- half-life [16]: 4.1 h
- half-life [17]: > 12 h
- bioavailability [18]: 17%
- IC50 [19]: 1 nM
- IC50 [20]: 1 nM
- IC50 [21]: 1 nM
- IC50 [22]: 1 nM
- IC50 [23]: 1 nM
- IC50 [24]: 1 nM
- IC50 [25]: 1 nM
- IC50 [26]: 1 nM
- IC50 [27]: 1 nM
- IC50 [28]: 1 nM
- IC50 [29]: 1 nM
- IC50 [30]: 1 nM
- IC50 [31]: 1 nM
- IC50 [32]: 1 nM
